Experimental data taken from article PMC2854023 (Journal of biomolecular screening, 2010).
Where two headings read alike, the source gives them in different places.

Columns and labels:
PDE7A = PDE7A (Homo sapiens, UniProt Q13946); assay: In vitro PDE enzyme assay; format: biochemical
How it was run: (§1)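 Radiometric PDE assay with 25nM initial 3H-cAMP for 15 min, over which the hydrolysis rate was constant. 3H-AMP was separated by Ba(OH)2 precipitation and remaining cAMP counted by scintillation. PDE7A was commercial; PDE7B was a gift. IC50 is the concentration halving the hydrolysis rate relative to vehicle controls. PDE7B Km came from Michaelis-Menten kinetics, analysed by Lineweaver-Burke and Eadie-Hofstee plots.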

PDE7B = PDE7B (Homo sapiens, UniProt Q9NP56); assay: In vitro PDE enzyme assay; format: biochemical; conditions: for IC50 on PDE7B relative to PDE7A: in vitro enzyme assays, PDE7B vs PDE7A
PDE7B, sequence (Q9NP56 whole entry, species assumed): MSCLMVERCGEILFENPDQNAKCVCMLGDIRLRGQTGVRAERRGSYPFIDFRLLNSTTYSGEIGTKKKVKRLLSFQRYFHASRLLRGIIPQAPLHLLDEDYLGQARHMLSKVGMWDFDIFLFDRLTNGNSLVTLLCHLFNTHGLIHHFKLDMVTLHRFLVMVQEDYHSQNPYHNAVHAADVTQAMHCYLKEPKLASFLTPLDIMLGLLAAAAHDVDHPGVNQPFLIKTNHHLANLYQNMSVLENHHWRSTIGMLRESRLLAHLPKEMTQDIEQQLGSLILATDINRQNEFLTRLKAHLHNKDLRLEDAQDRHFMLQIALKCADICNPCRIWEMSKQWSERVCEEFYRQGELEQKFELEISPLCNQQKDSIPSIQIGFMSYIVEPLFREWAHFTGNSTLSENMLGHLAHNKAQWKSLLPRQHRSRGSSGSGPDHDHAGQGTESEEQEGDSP
How it was run: as §1

human PDE7A1 = human PDE7A1 (Homo sapiens, UniProt Q13946); assay: Fission yeast 5FOA growth assay / HTS, PDE7A-expressing strain CHP1189; format: cell-based; conditions: for stimulation of 5FOA-resistant growth, PDE7A-expressing strain: range of concentrations, 48 hours, OD600; for average OD600 in PDE7A HTS: 20μM compound, 48 hours growth in 5FOA medium, duplicate
human PDE7A1, sequence (Q13946 whole entry): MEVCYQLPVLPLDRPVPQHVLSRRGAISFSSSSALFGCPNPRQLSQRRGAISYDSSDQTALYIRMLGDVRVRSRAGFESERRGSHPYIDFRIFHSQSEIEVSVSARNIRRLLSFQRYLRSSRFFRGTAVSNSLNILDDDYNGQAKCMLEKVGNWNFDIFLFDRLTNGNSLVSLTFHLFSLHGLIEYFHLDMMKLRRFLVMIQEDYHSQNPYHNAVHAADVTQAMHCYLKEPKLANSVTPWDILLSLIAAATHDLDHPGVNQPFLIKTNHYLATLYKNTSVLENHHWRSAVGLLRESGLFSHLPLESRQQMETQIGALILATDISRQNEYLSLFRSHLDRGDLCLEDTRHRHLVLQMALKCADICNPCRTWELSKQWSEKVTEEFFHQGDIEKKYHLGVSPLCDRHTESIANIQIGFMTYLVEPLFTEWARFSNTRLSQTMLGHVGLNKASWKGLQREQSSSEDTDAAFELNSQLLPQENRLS
How it was run: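 Fission yeast strain CHP1189 carries human PDE7A in place of cgs2, plus gpa2Δ, pap1Δ and fbp1-ura4/fbp1-lacZ reporters. It was grown to exponential phase in EMM with 2.5 mM cAMP, then resuspended in 5FOA medium at 1 × 10^5 cells/ml. Compounds were mostly at 20μM, in duplicate, with DMSO negative and 5mM cAMP positive controls. Growth was 48 h at 30°C, read as OD600. Per-plate Z scores were combined into a composite Z score.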

human PDE7B1 = human PDE7B1 (Homo sapiens, UniProt Q9NP56); assay: Fission yeast 5FOA growth assay, PDE7B-expressing strain; format: cell-based; conditions: range of concentrations, 48 hours, OD600
human PDE7B1, sequence (Q9NP56 whole entry): as the sequence (Q9NP56 whole entry, species assumed) above
How it was run: (§2)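 5FOA growth assays, run as in the PDE7A screen, used fission yeast strains expressing human PDE4A1, PDE4B2, PDE4D3 or PDE7B1 from the cgs2 locus. Compound was added over a concentration range, with DMSO kept below 0.2%. Cultures grew 48 h at 30°C. OD600 is the mean of four wells.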

[1] = test system: TNFα release by LPS-treated U937 cells; assay: TNFα release assay in PMA-activated, LPS-treated U937 cells; format: cell-based, human; conditions: for TNFα release, combined with rolipram, 3 hours LPS / TNFα release, combined with rolipram, 20 hours LPS: 10μM each, compared to rolipram alone
How it was run: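 U937 cells at 10^6 cells/ml in RPMI 1640 with 10% FBS were primed 17 hr with 300 ng/ml PMA. Aliquots of […] were diluted with equal medium and given 10 μM compound, alone or with rolipram, for 1 hr; vehicle was ethanol with <0.1% DMSO. LPS (25 μg/ml) followed, and supernatant TNFα was measured by ELISA at 3 or 20 h. Values are % of vehicle, 2–6 independent experiments, paired one-tailed t-test.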

human PDE4A1 = human PDE4A1 (Homo sapiens, UniProt P27815); assay: Fission yeast 5FOA growth assay, PDE4A1-expressing strain; format: cell-based; conditions: dose response, 48 hours
How it was run: as §2

human PDE4B2 = human PDE4B2 (Homo sapiens, UniProt Q07343); assay: Fission yeast 5FOA growth assay, PDE4B2-expressing strain; format: cell-based; conditions: dose response, 48 hours
human PDE4B2, sequence (Q07343 1-564 isoform Q07343-2): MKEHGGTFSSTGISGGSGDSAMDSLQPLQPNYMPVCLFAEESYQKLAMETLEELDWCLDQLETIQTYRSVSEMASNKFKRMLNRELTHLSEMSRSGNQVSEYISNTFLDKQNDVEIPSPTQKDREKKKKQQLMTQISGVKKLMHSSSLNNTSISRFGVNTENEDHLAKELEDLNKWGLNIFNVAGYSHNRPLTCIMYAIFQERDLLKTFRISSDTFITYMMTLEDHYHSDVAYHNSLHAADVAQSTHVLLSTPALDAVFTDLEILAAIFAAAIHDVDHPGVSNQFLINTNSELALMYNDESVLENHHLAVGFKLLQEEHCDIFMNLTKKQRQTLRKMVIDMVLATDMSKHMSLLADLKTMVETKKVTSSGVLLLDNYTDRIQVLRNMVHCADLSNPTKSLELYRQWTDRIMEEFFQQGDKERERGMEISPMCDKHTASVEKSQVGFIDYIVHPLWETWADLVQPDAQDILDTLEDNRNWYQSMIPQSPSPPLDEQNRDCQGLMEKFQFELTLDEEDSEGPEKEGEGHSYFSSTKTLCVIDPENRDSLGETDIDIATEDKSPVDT
How it was run: as §2

human PDE4D3 = human PDE4D3 (Homo sapiens, UniProt Q08499); assay: Fission yeast 5FOA growth assay, PDE4D3-expressing strain; format: cell-based; conditions: dose response, 48 hours
human PDE4D3, sequence (Q08499 1-673 isoform Q08499-2): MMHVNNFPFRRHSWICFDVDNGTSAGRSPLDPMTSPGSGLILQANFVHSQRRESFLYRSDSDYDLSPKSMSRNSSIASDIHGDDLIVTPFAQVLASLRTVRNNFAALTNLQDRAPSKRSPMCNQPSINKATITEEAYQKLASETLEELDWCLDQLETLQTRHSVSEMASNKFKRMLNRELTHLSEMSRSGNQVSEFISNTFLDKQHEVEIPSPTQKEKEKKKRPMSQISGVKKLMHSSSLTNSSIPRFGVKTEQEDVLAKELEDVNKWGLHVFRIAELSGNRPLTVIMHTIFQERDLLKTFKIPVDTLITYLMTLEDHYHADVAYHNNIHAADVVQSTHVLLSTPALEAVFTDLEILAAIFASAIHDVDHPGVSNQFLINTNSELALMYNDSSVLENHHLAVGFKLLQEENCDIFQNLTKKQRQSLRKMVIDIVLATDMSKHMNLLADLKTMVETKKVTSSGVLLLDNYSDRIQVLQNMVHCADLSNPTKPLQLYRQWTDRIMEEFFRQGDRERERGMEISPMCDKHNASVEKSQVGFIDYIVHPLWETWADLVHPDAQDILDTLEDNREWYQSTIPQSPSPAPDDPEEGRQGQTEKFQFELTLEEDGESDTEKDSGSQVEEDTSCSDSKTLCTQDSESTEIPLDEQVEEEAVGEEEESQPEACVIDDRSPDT
How it was run: as §2

mouse PDE4A1 = target: T1, mouse PDE4A1 (Mus musculus, UniProt O89084); assay: Fission yeast HTS, mouse PDE4A1-expressing strain; format: cell-based; conditions: 20μM
T1 sequence (O89084 1-610 isoform O89084-2): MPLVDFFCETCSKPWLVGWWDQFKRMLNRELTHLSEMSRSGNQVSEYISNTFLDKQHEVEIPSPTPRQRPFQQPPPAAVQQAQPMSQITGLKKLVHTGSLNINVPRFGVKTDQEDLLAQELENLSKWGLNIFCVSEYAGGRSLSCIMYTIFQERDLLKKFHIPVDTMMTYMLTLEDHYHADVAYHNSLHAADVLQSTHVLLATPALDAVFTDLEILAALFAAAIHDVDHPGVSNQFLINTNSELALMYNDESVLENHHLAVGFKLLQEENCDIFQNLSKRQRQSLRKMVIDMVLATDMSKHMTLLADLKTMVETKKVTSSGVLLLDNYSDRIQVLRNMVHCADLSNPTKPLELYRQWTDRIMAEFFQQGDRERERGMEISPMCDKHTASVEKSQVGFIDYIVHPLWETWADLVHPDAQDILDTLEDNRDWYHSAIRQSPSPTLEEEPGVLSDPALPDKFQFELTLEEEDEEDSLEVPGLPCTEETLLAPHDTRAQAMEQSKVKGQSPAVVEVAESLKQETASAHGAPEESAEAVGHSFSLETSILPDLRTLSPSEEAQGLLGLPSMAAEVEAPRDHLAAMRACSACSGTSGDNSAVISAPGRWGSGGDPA

PDE1B = PDE1B (Homo sapiens, UniProt Q01064); assay: Fission yeast 5FOA growth assay, PDE1B-expressing strain; format: cell-based; conditions: data not shown
PDE1B, sequence (Q01064 whole entry, species assumed): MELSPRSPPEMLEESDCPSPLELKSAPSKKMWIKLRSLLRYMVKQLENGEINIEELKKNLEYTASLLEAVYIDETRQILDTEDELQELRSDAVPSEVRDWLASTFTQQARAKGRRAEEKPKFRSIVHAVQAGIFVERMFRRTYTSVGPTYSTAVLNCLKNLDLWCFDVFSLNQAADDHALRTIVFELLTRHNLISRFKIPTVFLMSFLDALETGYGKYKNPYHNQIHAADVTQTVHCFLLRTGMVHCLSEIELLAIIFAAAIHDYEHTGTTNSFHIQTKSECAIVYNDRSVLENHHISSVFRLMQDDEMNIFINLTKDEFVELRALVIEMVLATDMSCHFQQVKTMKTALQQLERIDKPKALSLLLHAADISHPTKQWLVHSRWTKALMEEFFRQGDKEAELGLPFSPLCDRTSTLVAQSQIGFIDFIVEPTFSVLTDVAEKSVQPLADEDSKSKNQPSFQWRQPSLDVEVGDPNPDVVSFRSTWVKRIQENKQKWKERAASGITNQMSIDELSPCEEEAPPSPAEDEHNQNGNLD
How it was run: (§3)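 Fission yeast 5FOA growth assays used strains each expressing one mammalian PDE, read as OD600. For cGMP-specific PDEs, strains lacked adenylate cyclase and the 5FOA medium contained 30μM to 1mM cGMP.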

PDE1C = PDE1C (Homo sapiens, UniProt Q14123); assay: Fission yeast 5FOA growth assay, PDE1C-expressing strain; format: cell-based; conditions: data not shown
How it was run: as §3

PDE2A = PDE2A (Homo sapiens, UniProt O00408); assay: Fission yeast 5FOA growth assay, PDE2A-expressing strain; format: cell-based; conditions: data not shown
How it was run: as §3

PDE3B = PDE3B (Homo sapiens, UniProt Q13370); assay: Fission yeast 5FOA growth assay, PDE3B-expressing strain; format: cell-based; conditions: data not shown
How it was run: as §3

PDE5A = PDE5A (Homo sapiens, UniProt O76074); assay: Fission yeast 5FOA growth assay, PDE5A-expressing strain; format: cell-based; conditions: data not shown
How it was run: as §3

PDE8A = PDE8A (Homo sapiens, UniProt O60658); assay: Fission yeast 5FOA growth assay, PDE8A-expressing strain; format: cell-based; conditions: data not shown
PDE8A, sequence (O60658 whole entry, species assumed): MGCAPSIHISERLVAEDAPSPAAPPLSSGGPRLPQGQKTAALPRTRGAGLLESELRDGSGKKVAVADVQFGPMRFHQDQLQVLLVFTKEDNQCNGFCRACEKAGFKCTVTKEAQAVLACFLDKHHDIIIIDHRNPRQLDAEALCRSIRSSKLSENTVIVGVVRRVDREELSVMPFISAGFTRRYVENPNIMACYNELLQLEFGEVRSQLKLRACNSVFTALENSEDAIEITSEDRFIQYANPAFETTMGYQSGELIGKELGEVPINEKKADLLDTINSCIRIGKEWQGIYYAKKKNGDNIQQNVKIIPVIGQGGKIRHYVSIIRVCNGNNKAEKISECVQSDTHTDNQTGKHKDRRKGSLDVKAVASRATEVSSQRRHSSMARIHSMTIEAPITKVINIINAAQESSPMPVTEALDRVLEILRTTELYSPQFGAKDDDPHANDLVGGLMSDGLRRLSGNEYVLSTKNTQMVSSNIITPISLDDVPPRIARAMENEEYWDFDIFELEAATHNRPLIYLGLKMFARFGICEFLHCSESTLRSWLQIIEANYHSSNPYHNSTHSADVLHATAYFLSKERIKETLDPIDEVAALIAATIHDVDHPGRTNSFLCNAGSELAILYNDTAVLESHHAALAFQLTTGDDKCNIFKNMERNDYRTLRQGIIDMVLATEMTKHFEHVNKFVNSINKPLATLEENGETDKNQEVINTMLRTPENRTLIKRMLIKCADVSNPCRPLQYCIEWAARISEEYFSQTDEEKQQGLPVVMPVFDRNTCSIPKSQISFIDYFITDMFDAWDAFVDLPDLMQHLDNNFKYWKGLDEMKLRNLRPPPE
How it was run: as §3

PDE9A = PDE9A (Homo sapiens, UniProt O76083); assay: Fission yeast 5FOA growth assay, PDE9A-expressing strain; format: cell-based; conditions: data not shown
How it was run: as §3

PDE11A = PDE11A (Homo sapiens, UniProt Q9HCR9); assay: Fission yeast 5FOA growth assay, PDE11A-expressing strain; format: cell-based; conditions: data not shown
PDE11A, sequence (Q9HCR9 whole entry, species assumed): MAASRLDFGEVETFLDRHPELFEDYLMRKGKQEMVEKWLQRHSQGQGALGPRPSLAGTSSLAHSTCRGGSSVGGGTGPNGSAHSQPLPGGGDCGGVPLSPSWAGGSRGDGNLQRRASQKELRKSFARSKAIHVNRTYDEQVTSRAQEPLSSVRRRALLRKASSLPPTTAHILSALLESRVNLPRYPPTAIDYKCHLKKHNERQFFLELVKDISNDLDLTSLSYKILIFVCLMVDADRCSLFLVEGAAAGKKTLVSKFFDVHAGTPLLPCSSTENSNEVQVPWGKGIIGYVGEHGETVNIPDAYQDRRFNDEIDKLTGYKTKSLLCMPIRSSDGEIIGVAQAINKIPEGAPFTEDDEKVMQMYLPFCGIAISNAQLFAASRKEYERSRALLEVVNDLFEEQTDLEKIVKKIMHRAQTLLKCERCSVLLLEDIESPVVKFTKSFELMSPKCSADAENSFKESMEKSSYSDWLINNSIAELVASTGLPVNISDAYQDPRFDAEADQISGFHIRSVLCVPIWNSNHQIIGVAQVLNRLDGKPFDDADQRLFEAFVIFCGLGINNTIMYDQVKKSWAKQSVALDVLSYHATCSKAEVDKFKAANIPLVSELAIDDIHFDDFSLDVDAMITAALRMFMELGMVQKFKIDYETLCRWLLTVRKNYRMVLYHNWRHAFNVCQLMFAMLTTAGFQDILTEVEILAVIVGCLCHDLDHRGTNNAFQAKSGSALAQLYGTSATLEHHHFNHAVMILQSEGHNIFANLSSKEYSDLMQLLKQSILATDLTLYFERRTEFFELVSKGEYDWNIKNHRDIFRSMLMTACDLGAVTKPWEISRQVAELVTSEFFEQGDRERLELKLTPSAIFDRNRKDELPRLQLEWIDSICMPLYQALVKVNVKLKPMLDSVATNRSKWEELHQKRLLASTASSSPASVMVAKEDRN
How it was run: as §3

PDE10A = assay: Fission yeast 5FOA growth assay, PDE10A-expressing strain; format: cell-based; conditions: 40μM compound, data not shown
How it was run: as §3

[2] = target: PDE4D catalytic domain (residues 86-413 of PDE4D2) (Homo sapiens, UniProt Q08499); assay: In vitro enzyme assay, PDE4D catalytic domain; format: biochemical
PDE4D catalytic domain (residues 86-413 of PDE4D2), sequence (Q08499 388-715): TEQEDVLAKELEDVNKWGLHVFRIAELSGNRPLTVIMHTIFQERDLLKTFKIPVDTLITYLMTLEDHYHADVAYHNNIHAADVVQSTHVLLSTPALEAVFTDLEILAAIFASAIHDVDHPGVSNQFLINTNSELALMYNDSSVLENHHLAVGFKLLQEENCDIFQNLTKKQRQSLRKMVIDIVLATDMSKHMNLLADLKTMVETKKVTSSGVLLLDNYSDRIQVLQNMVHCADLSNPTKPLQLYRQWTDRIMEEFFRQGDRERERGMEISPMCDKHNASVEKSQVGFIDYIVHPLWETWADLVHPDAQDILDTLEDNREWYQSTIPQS
How it was run: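 PDE4D catalytic domain (PDE4D2 residues 86-413) was expressed in and purified from E. coli and tested in the 3H-cAMP hydrolysis assay with Ba(OH)2 precipitation. Enzyme was at 16 nM with 25 nM test compound across varying cAMP concentrations. A separate panel used 2μM compound against PDE4A, PDE4B and PDE4D catalytic domains.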

[3] = target: full-length PDE4D2 (residues 1-507) (Homo sapiens, UniProt Q08499); assay: In vitro enzyme assay, full-length PDE4D2; format: biochemical; conditions: data not shown
[4] = 10μM, 1 hr pretreatment, vs vehicle-treated control

PDE7A, sequence (Q13946 whole entry, species assumed): as the sequence (Q13946 whole entry) above

Cc1ccc([N+](=O)[O-])cc1S(=O)(=O)N(C)C [BRL50481, 3-(N,N-dimethylsulfonamido)-4-methyl-nitrobenzene, reference compound]
IC50 (PDE7A; read-out: IC50 against PDE7A, in vitro enzyme assay): ~150 nM
IC50 on PDE7B relative to PDE7A (PDE7B): 80 fold
stimulation of 5FOA-resistant growth, PDE7A-expressing strain (human PDE7A1): most effective compound for stimulation of 5FOA-resistant growth
stimulation of 5FOA-resistant growth, PDE7B-expressing strain (human PDE7B1): rather poor inhibitor of PDE7B, equal to BC11 and BC39, and far less effective than BC30
TNFα release, combined with rolipram, 3 hours LPS [1]: modestly enhances the rolipram-mediated reduction of TNFα release
TNFα release, combined with rolipram, 20 hours LPS [1]: modestly enhances the rolipram-mediated reduction of TNFα release

C[C@]12CCC(=O)C=C1C=C[C@@H]1[C@@H]2CC[C@@]2(C)[C@H]1CC[C@@]21CCC(=O)O1 [canrenone, reference compound]
average OD600 in PDE7A HTS (human PDE7A1): > 0.821

COc1ccc(C2CNC(=O)C2)cc1OC1CCCC1 (centres unmarked) [rolipram, reference compound]
TNFα release, compound alone, 20 hours LPS [1, 4]: significant reduction in TNFα release

N#Cc1sc2sc(C#N)c(-c3ccco3)c2c1N [BC30, 3-amino-4-(2-furyl) thieno[2,3-b]thiophene-2,5-dicarbonitrile]
IC50 (PDE7A): 1100 nM
IC50 (PDE7B): 3700 nM
effect on Km of PDE7B (PDE7B; data not shown): appears to increase the Km of PDE7B
IC50 on PDE7B relative to PDE7A (PDE7B): four-fold lower IC50 on PDE7A than PDE7B
PDE7A inhibition upon rescreening (human PDE7A1; 2μM, data not shown): one of the most effective PDE7A inhibitors
rank of Composite Z score in PDE7A HTS (human PDE7A1; 20μM screen, 48,176 compounds): 40
stimulation of 5FOA-resistant growth, PDE7A-expressing strain (human PDE7A1): very potent at low micromolar concentrations
stimulation of 5FOA-resistant growth, PDE7B-expressing strain (human PDE7B1): the best inhibitor of PDE7B
effect on 5FOA growth, human PDE4A1 strain (human PDE4A1): no effect on the growth
effect on 5FOA growth, human PDE4B2 strain (human PDE4B2): no effect on the growth
effect on 5FOA growth, human PDE4D3 strain (human PDE4D3): no effect on the growth
activity in HTS, mouse PDE4A1 strain (mouse PDE4A1): very weak activity
effect on 5FOA growth, PDE1B strain (PDE1B): no effect on growth
effect on 5FOA growth, PDE1C strain (PDE1C): no effect on growth
effect on 5FOA growth, PDE2A strain (PDE2A): no effect on growth
effect on 5FOA growth, PDE3B strain (PDE3B): no effect on growth
effect on 5FOA growth, PDE5A strain (PDE5A): no effect on growth
effect on 5FOA growth, PDE8A strain (PDE8A): no effect on growth
effect on 5FOA growth, PDE9A strain (PDE9A): no effect on growth
effect on 5FOA growth, PDE11A strain (PDE11A): no effect on growth
OD600 of PDE10A-expressing strain (PDE10A): 0.53
effect on Vmax of PDE4D catalytic domain ([2]; 25 nM compound, varying cAMP): doubling the Vmax
effect on cAMP hydrolysis by PDE4D catalytic domain ([2]; 2μM compound, data not shown): significantly stimulate cAMP hydrolysis
concentration producing the maximum increase in PDE4D catalytic domain activity ([2]; enzyme concentration 16 nM): 25 nM
effect on activity of full-length PDE4D2 [3]: neither BC30 nor the other compounds that stimulate the catalytic domain of PDE4D affect the activity of the full-length PDE4D2
TNFα release, combined with rolipram, 3 hours LPS [1]: dramatic reduction of TNFα release
TNFα release, combined with rolipram, 20 hours LPS [1]: dramatic reduction of TNFα release
TNFα release, compound alone, 3 hours LPS [1, 4]: significant reduction in TNFα release
TNFα release, compound alone, 20 hours LPS [1, 4]: significant reduction in TNFα release

CC(=O)O[C@@H]1CC[C@@]2(C)[C@@H](CC[C@@H]3[C@@H]2CC[C@]2(C)C(=O)CC[C@@H]32)C1 [androsterone acetate]
average OD600 in PDE7A HTS (human PDE7A1): > 0.821
